Experimental findings from ChEMBL document CHEMBL1148324 (J Med Chem, 2004) are described below.

Assay [1] addresses T1, Sulfonylurea receptors; K-ATP channels (Homo sapiens, UniProt O60706+Q09428+Q14654+Q15842). Description: (§1) Evaluated for K-ATP activity in terms of change in membrane potential through guinea pig bladder assay. It is filed as functional, Cavia porcellus. Particulars: target entry is the homologue from another species.
The target of assay [2] is T1, Sulfonylurea receptors; K-ATP channels. The assay can be described thus: Evaluated for K-ATP activity in terms of stable twitch response through field-stimulated landrace pig detrusor assay. In kind it is functional, Sus scrofa. As to conditions: target entry is the homologue from another species.
Assay [3] shares this target. Description: Evaluated for K-ATP activity as in vitro bladder relaxation in spontaneous Landrace pig detrusor strips (SLPD). In kind it is functional, Sus scrofa. As to conditions: target entry is the homologue from another species. An outline of the steps:
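Bladder strips taken near the trigonal region of Landrace pig bladder, contracting spontaneously (myogenic, no cholinergic component). Test agents added at increasing concentrations; the read-out is the reduction in area under the contraction curve.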

Assay [4] in a line: Selectivity expressed as the ratio of pEC50 (SLPD) and pEC50 (FSLPD). It is filed as functional.
In assay [5] the target is Sulfonylurea receptors; K-ATP channels (UniProt Q14654+O60706+Q09428+Q15842). The assay is described as §1. It is filed as functional, Cavia porcellus. As to conditions: target entry is the homologue from another species.
Sulfonylurea receptors; K-ATP channels (UniProt Q14654+O60706+Q09428+Q15842), sequence (Q14654 whole entry): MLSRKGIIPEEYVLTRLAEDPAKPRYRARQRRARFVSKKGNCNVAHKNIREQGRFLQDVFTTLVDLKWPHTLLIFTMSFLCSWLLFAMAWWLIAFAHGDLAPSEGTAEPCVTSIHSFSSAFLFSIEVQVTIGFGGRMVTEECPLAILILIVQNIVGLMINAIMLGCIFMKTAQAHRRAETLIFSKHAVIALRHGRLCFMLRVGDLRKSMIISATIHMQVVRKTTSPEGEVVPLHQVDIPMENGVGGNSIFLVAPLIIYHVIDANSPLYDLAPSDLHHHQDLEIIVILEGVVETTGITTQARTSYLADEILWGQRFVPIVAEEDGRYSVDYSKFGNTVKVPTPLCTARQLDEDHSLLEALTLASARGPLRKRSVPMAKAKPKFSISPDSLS
Sulfonylurea receptors; K-ATP channels (UniProt Q14654+O60706+Q09428+Q15842), sequence (O60706 whole entry): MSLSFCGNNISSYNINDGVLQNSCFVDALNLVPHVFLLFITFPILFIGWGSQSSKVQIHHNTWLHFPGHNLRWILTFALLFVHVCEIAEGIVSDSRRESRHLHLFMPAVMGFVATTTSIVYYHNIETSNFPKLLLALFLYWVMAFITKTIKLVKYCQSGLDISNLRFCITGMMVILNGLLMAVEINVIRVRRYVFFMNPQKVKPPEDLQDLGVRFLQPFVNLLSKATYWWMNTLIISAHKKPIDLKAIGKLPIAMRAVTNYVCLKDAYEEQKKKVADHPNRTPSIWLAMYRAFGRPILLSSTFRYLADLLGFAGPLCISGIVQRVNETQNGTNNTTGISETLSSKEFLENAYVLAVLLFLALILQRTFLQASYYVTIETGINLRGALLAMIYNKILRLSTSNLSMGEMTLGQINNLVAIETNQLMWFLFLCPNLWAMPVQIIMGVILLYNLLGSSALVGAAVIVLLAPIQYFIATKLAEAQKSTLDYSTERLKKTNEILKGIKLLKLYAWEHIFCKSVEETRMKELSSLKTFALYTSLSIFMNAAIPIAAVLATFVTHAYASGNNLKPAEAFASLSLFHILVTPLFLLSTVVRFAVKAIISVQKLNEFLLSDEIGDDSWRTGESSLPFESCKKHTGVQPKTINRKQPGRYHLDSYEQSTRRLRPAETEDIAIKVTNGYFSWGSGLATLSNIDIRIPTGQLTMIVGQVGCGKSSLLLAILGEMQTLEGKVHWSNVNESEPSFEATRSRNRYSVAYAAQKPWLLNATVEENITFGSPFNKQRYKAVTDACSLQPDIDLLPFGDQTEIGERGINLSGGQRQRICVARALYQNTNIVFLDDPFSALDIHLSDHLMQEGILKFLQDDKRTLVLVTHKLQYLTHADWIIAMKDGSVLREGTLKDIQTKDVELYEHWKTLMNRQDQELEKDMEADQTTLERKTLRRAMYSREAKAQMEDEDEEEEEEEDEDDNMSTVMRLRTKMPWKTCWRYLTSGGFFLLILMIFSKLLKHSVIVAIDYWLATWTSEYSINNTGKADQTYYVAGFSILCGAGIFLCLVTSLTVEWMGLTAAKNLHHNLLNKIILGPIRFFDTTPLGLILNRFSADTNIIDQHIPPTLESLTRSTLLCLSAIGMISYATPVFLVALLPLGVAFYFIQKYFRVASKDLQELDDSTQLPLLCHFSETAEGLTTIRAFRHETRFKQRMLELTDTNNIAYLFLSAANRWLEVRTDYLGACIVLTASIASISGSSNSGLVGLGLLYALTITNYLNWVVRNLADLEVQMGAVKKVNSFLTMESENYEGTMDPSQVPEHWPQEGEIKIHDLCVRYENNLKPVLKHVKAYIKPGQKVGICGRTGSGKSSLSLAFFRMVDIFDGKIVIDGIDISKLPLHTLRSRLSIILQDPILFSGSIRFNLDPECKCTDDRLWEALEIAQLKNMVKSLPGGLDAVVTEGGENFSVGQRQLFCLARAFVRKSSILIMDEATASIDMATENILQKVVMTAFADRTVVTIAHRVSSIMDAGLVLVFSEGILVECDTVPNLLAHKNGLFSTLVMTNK
Sulfonylurea receptors; K-ATP channels (UniProt Q14654+O60706+Q09428+Q15842), sequence (Q09428 whole entry): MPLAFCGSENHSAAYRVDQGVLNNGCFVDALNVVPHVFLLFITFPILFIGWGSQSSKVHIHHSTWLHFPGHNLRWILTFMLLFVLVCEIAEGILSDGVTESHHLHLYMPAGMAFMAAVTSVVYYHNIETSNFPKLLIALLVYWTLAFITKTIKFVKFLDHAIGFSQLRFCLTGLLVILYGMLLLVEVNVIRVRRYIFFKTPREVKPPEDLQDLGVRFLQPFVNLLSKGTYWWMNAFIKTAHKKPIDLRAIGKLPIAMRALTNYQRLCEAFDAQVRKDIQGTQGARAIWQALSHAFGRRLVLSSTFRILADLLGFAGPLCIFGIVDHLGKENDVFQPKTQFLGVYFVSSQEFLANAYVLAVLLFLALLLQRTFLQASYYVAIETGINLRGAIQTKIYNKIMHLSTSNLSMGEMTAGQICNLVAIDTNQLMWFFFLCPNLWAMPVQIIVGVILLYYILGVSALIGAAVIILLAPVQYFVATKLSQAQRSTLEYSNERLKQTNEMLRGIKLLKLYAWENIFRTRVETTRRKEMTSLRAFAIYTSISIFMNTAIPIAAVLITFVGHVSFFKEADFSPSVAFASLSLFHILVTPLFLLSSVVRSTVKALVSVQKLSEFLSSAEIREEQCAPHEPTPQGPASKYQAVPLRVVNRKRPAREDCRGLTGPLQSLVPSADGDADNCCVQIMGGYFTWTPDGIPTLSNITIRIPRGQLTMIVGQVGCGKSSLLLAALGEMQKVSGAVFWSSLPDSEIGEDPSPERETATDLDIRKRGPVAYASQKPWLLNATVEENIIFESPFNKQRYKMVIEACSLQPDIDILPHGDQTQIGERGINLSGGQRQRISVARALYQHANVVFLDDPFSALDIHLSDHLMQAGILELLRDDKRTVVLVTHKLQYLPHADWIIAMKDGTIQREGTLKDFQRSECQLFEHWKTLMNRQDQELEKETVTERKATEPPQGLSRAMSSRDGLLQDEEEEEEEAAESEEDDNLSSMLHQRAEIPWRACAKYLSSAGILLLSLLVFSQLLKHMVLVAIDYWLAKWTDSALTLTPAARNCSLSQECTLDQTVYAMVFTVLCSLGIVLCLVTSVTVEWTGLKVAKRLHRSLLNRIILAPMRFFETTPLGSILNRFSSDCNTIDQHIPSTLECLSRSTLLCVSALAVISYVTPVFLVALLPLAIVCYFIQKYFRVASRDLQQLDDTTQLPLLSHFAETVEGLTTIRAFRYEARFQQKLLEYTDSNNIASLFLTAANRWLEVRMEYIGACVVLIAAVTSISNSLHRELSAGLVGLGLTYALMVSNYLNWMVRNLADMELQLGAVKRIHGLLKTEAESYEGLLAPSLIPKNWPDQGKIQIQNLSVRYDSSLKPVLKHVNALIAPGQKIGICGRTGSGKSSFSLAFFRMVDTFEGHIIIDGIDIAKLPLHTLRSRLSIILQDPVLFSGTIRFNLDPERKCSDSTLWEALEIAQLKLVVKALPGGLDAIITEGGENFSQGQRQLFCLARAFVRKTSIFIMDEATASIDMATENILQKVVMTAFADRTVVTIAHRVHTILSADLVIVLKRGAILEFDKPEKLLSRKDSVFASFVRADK
Sulfonylurea receptors; K-ATP channels (UniProt Q14654+O60706+Q09428+Q15842), sequence (Q15842 whole entry): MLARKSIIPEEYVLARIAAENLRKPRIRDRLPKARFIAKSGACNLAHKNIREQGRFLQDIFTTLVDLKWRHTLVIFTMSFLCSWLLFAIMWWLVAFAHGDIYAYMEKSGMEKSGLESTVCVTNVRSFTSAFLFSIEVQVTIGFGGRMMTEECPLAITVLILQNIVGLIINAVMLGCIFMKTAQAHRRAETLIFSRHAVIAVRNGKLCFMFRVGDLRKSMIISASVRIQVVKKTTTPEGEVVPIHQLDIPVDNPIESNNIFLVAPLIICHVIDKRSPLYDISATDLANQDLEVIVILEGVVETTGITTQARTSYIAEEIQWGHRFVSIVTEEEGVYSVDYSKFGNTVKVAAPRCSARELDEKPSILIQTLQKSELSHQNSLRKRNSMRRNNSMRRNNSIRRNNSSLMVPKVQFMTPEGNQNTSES

In general, EC50 refers to the concentration giving half of the maximal effect. Higher therefore signals a less potent agent. In the case of `N#Cc1cccc([C@H]2C3=C(CCCC3=O)NC3=C2S(=O)(=O)CC3)c1`, the EC50 is 5890 nM in assay [1] and 12900 nM in assay [2]. For `O=C1CCCC2=C1C(c1ccc(F)c(Br)c1)C1=C(CCCS1(=O)=O)N2` (stereo in doubt; 17(-)) the same measures were 38 nM and 363 nM.

Regarding `O=C1CCCC2=C1[C@H](c1cc(Br)ccc1O)C1=C(CCS1(=O)=O)N2`, the EC50 in assay [1] was 575 nM; in assay [2], 20400 nM. For the compound `O=C1CCCC2=C1[C@H](c1ccc(Br)c(Br)c1)C1=C(CCS1(=O)=O)N2`, the 50% effective concentration (EC50) in assay [1] was 55 nM; in assay [2], 537 nM. For `CC1(C)CCC2=C(C1=O)[C@@H](c1ccc(F)c(Br)c1)C1=C(CCS1(=O)=O)N2` the same measures were 107 nM and 977 nM. In assay [1], `N#Cc1cc(C2C3=C(CCC3=O)NC3=C2S(=O)(=O)CC3)ccn1` (stereo not drawn) showed an EC50 of 3160 nM. In other words, the single-digit micromolar range.

In assay [1], `O=C1CCC2=C1C(c1ccc(Br)s1)C1=C(CCS1(=O)=O)N2` (stereo not drawn) had an EC50 of 1860 nM.

On to `Cc1ccc([C@H]2C3=C(CCCC3=O)NC3=C2S(=O)(=O)CC3)cc1I`, for which the EC50 in assay [1] was 21.9 nM; in assay [2], 309 nM.

`O=C1CCC2=C1[C@@H](c1ccc(F)c(Br)c1)C1=C(CCCS1(=O)=O)N2`: the EC50 in assay [1] is 52.5 nM; in assay [2], 282 nM.

Consider `O=C1CCCC2=C1[C@H](c1ccc(C(F)(F)F)c(Br)c1)C1=C(CCS1(=O)=O)N2`, for which the EC50 in assay [1] was 219 nM; in assay [2] it was 9550 nM.

`O=S1(=O)CCC2=C1C(c1ccc(F)c(Br)c1)C1=C(CCS1(=O)=O)N2`: the EC50 in assay [1] is 339 nM; in assay [2] it was 269 nM. Regarding `N#Cc1ccnc(C2C3=C(CCC3=O)NC3=C2S(=O)(=O)CC3)c1` (stereo not drawn), the EC50 in assay [1] is over 10000 nM. On the same count and under the same terms, for `O=C1CCCC2=C1[C@H](c1ccc(F)c(F)c1)C1=C(CCS1(=O)=O)N2` the value was 2040 nM; for `O=C1CCCC2=C1[C@H](c1ccc(F)c(-c3cccs3)c1)C1=C(CCS1(=O)=O)N2`, over 10000 nM.

Take `CC1(C)CCC(=O)C2=C1NC1=C([C@H]2c2ccc(F)c(Br)c2)S(=O)(=O)CC1`: the EC50 was 631 nM in assay [1] and 2690 nM in assay [2]. Turning to `O=C1CCC2=C1[C@H](c1ccc(F)c(Br)c1)C1=C(CCCS1(=O)=O)N2`, the EC50 was 14800 nM in assay [1] and 26300 nM in assay [2]. Take `O=C1CCCC2=C1[C@H](c1ccc3nsnc3c1)C1=C(CCS1(=O)=O)N2`: the EC50 in assay [1] is 2400 nM. On the same count and under the same terms, with `CC1(C)CC(=O)C2=C(C1)NC1=C([C@H]2c2ccc(F)c(Br)c2)S(=O)(=O)CC1` the figure was 7080 nM. For the compound `O=C1CCCC2=C1[C@H](c1ccc(Cl)c(Br)c1)C1=C(CCS1(=O)=O)N2`, the EC50 in assay [1] was 25.7 nM; in assay [2] it was 724 nM.

On to `Cc1ccc([C@H]2C3=C(CCCC3=O)NC3=C2S(=O)(=O)CC3)cc1[N+](=O)[O-]`, for which the EC50 in assay [1] was 282 nM; in assay [2], 537 nM. As for `O=C1CCCC2=C1[C@H](c1ccc(Br)cc1)C1=C(CCS1(=O)=O)N2`, in assay [1], the half-maximal effective concentration (EC50) is over 10000 nM.

As to `O=C1CCC2=C1[C@@H](c1ccc(F)c(Br)c1)C1=C(CCS1(=O)=O)N2`, the values for the 50% effective concentration (EC50) in assay [1] and in assay [2] were 33.1 nM and 30.9 nM, respectively. For `CC(=O)C1=C(C)NC2=C(C1c1ccc(F)c(Br)c1)S(=O)(=O)CCC2` (stereo not drawn), the EC50 in assay [1] is 214 nM; in assay [2], 794 nM. On to `N#Cc1cccc(C2C3=C(CCCC3=O)NC3=C2C(=O)CCC3)c1`, for which, in assay [2], the concentration for a half-maximal effect (EC50) was 9770 nM. On to `O=C1CCCC2=C1[C@H](c1ccc(F)c(I)c1)C1=C(CCS1(=O)=O)N2`, for which the figures for the EC50 in assay [1] and in assay [2] were 28.2 nM and 447 nM, respectively. With `COC(=O)C1=C(C)NC2=C(C1c1ccc(F)c(Br)c1)S(=O)(=O)CC2` (stereo not drawn), the half-maximal effective concentration (EC50) in assay [1] is 53.7 nM. On the same count and under the same terms, with `CCOC(=O)C1=C(C)NC2=C(C1c1ccc(F)c(Br)c1)S(=O)(=O)CC2` (stereo not drawn) the figure was 501 nM. Regarding `O=C1CCCC2=C1[C@H](c1ccc3nonc3c1)C1=C(CCS1(=O)=O)N2`, the values for the concentration giving a half-maximal response (EC50) in assay [1] and in assay [2] were 214 nM and 2340 nM, respectively. In turn, `CC(=O)c1cc([C@H]2C3=C(CCCC3=O)NC3=C2S(=O)(=O)CC3)ccc1F` gave an EC50 in assay [1] of 1050 nM. This counts as single-digit micromolar. Same read-out and setting: with `O=C1CCCC2=C1[C@H](c1cccc(Br)c1)C1=C(CCS1(=O)=O)N2` the figure was 1510 nM; with `CCOC(=O)C1=C(C(F)(F)F)NC2=C(C1c1ccc(F)c(Br)c1)S(=O)(=O)CC2` (stereo not drawn), over 10000 nM. With `CC1(C)CCC2=C(C1=O)[C@H](c1ccc(F)c(Br)c1)C1=C(CCS1(=O)=O)N2`, the EC50 in assay [1] is 83.2 nM; in assay [2] it was 5620 nM. As to `O=C1CCCC2=C1C(c1ccc(F)c(Br)c1)C1=C(CCCS1(=O)=O)N2` (single isomer, unassigned; (+)), the EC50 is 1200 nM in assay [1] and 6760 nM in assay [2]. Turning to `CCc1ccc([C@H]2C3=C(CCCC3=O)NC3=C2S(=O)(=O)CC3)cc1[N+](=O)[O-]`, in assay [1], the EC50 was 2290 nM. As for `Cc1ccc([C@H]2C3=C(CCCC3=O)NC3=C2S(=O)(=O)CC3)cc1S(C)(=O)=O`, the EC50 in assay [1] was over 10000 nM.

Take `O=C1CCCC2=C1[C@H](c1ccc(F)c(C(F)(F)F)c1)C1=C(CCS1(=O)=O)N2`: the EC50 in assay [1] was 155 nM; in assay [2], 977 nM.

As to `O=C1CCCC2=C1[C@H](c1cc(Br)c(F)cc1O)C1=C(CCS1(=O)=O)N2`, the results for the EC50 in assay [1] and in assay [2] were 209 nM and 676 nM, respectively. Regarding `CC1=C(C#N)C(c2ccc(F)c(Br)c2)C2=C(CCS2(=O)=O)N1` (stereo not drawn), the EC50 in assay [1] is 27.5 nM. Take `O=S1(=O)CCCC2=C1C(c1ccc(F)c(Br)c1)C1=C(CCCS1(=O)=O)N2`: the EC50 in assay [1] was 3160 nM; in assay [2], 11700 nM. In assay [1], `Cc1cc([C@H]2C3=C(CCCC3=O)NC3=C2S(=O)(=O)CC3)ccc1F` showed an EC50 of 2820 nM. In other words, the single-digit micromolar range. Still for that read-out and setting: with `O=C1CCCC2=C1[C@H](c1cc(Cl)c(Cl)cc1CO)C1=C(CCS1(=O)=O)N2` the figure was 61700 nM; with `N#Cc1cc([C@H]2C3=C(CCCC3=O)NC3=C2S(=O)(=O)CC3)ccc1F`, 468 nM; with `O=C1CCC2=C1C(c1cncc([N+](=O)[O-])c1)C1=C(CCS1(=O)=O)N2` (stereo not drawn), over 10000 nM.

`CSc1cc([C@H]2C3=C(CCCC3=O)NC3=C2S(=O)(=O)CC3)ccc1F` showed an EC50 in assay [1] of 2570 nM. Turning to `O=C1CCCC2=C1[C@H](c1ccc(F)c(-c3ccco3)c1)C1=C(CCS1(=O)=O)N2`, the EC50 in assay [1] was 214 nM; in assay [2], 1700 nM.

Regarding `O=C1CCC2=C1C(c1cc(Br)cs1)C1=C(CCS1(=O)=O)N2` (stereo not drawn), it took 741 nM to reach a half-maximal effect in assay [1] (EC50). This counts as sub-micromolar.

As to `O=C1CCC2=C1C(c1csc([N+](=O)[O-])c1)C1=C(CCS1(=O)=O)N2` (stereo not drawn), the EC50 was 240 nM in assay [1] and 661 nM in assay [2].

As for `CCc1cc(C#N)ccc1Nc1c(N[C@H](C)C(C)(C)C)c(=O)c1=O`, the EC50 is 102 nM in assay [3], 251 nM in assay [1] and 676 nM in assay [2]. In addition, the Selectivity in assay [4] worked out at 6.6.

In assay [1], `O=C1CCCC2=C1[C@H](c1ccc(F)c(-c3cccnc3)c1)C1=C(CCS1(=O)=O)N2` gave an EC50 of over 10000 nM.

With `CCC(C)(C)NC(=NC#N)Nc1cccnc1`, the EC50 in assay [3] was 21.9 nM; in assay [1] it was 44.7 nM; in assay [2] it was 85.1 nM. Turning to `CC1=C(C(=O)O)C(c2ccc(F)c(Br)c2)C2=C(CCS2(=O)=O)N1` (stereo not drawn), the figures for the EC50 in assay [1] and in assay [2] were 1820 nM and 8710 nM, respectively. In assay [1], `CC1(C)CCC(=O)C2=C1NC1=C([C@@H]2c2ccc(F)c(Br)c2)S(=O)(=O)CC1` had an EC50 of over 10000 nM.

The compound `O=C1CCCC2=C1[C@H](c1ccc(Cl)c(F)c1)C1=C(CCS1(=O)=O)N2` showed a half-maximal effective concentration (EC50) in assay [1] of 1320 nM.

Consider `C=Cc1cc([C@H]2C3=C(CCCC3=O)NC3=C2S(=O)(=O)CC3)ccc1F`, for which the EC50 in assay [1] is 1350 nM; in assay [2], 2450 nM.

For the compound `O=C1CCC2=C1[C@H](c1ccc(F)c(Br)c1)C1=C(CCS1(=O)=O)N2`, the EC50 was 575 nM in assay [1] and 339 nM in assay [2]. For `O=C1CCC2=C1C(c1ccc(F)c(Br)c1)C1=C(CCCCS1(=O)=O)N2` (stereo not drawn) the same measures were 2240 nM and 11700 nM. Consider `O=C1CCCC2=C1C(c1ccc(F)c(Br)c1)C1=C(CCCCS1(=O)=O)N2` (stereo not drawn), for which the EC50 in assay [1] is 3310 nM. `O=C1CCCC2=C1[C@H](c1ccc(Cl)c(Cl)c1)C1=C(CCS1(=O)=O)N2`: the values for the EC50 in assay [1] and in assay [2] were 269 nM and 331 nM, respectively. The compound `O=C1CCC2=C1C(c1ccc([N+](=O)[O-])s1)C1=C(CCS1(=O)=O)N2` (stereo not drawn) gave a Log EC50 in assay [5] of -6.82. The midpoint of the response in assay [2], the EC50, lay at 479 nM. `N#Cc1cccc(C2C3=C(CCC3=O)NC3=C2S(=O)(=O)CC3)n1` (stereo not drawn) had an EC50 in assay [1] of over 10000 nM. In the case of `O=C1CCCC2=C1[C@H](c1ccc(F)c(Cl)c1)C1=C(CCS1(=O)=O)N2`, the EC50 was 138 nM in assay [1] and 214 nM in assay [2]. For `Cc1ccc([C@H]2C3=C(CCCC3=O)NC3=C2S(=O)(=O)CC3)cc1Br` the same measures were 182 nM and 110 nM. Consider `O=C1CCCC2=C1[C@H](c1ccc(F)c(-c3ccccc3)c1)C1=C(CCS1(=O)=O)N2`, for which, in assay [1], the EC50 was 12000 nM. Consider `O=S1(=O)CCC2=C1C(c1ccc(F)c(Br)c1)C=C(C(F)(F)F)N2` (stereo not drawn), for which the EC50 in assay [1] was 447 nM; in assay [2], 2240 nM. The compound `CC1(C)CC(=O)C2=C(C1)NC1=C([C@@H]2c2ccc(F)c(Br)c2)S(=O)(=O)CC1` gave an EC50 in assay [1] of 17800 nM.
